High-throughput results deposited in PubChem BioAssay by The Scripps Research Institute Molecular Screening Center.
CHO parental Ca: signal in parental CHO cells, OX1R antagonist counter-screen; parental CHO-K1, ATP-induced calcium, Fluo-8 fluorescence; inhibition, % at 5.6 µM; hit rate 0.63% among 330,000; AID 463079;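 active = inhibition above that plate's mean sample inhibition plus 3 SD, cut at about 26% in these data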;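 note: 0% = ATP-challenged DMSO wells and 100% = DMSO wells without ATP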
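Test system: untransfected parental CHO cell line. Compound: one dose, 5.6 µM nominal. Detection: intracellular calcium via Fluo-8 no-wash fluorescent dye. Measure: % inhibition. Benchmarks: ATP-challenged DMSO wells low, unchallenged DMSO wells high.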
CHO-K1 Ca ag: M1 agonist counterscreen hit in parental CHO-K1 cells. Fluo-8 calcium fluorescence; scaled to maximal ATP response, vehicle zero. AID 602248. activation, % at 3 µM. hit rate 0.48% among 360,000; in the data active = activation above about 15%;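 note: untransfected CHO-K1 host cells lacking M1 receptor as counterscreen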
CHO-K1 Ca antag: nonselective inhibitor or artifact in parental CHO-K1 cells; hit rate 0.6% among 360,000; AID 602250; ATP-induced calcium, Fluo-8 fluorescence; inhibition, % at 3 µM;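 active = inhibition above a per-plate cutoff, the plate's mean sample inhibition plus 3 SD, cut at about 24% in these data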;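 note: 0% = DMSO plus EC80 ATP and 100% = DMSO alone without ATP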
OX1R antag-1: blocks the human orexin 1 receptor. hit rate 1.8% among 330,000. OX1R-expressing cells, FRET antagonist read-out. AID 485270. inhibition, % at 6.6 µM; in the data active = inhibition mostly above about 38%, no sharp cut-off; inactive = mostly below about 40%;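 note: 0% = agonist challenge alone and 100% = reference antagonist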
Target sequence (O43613 whole entry, looked up): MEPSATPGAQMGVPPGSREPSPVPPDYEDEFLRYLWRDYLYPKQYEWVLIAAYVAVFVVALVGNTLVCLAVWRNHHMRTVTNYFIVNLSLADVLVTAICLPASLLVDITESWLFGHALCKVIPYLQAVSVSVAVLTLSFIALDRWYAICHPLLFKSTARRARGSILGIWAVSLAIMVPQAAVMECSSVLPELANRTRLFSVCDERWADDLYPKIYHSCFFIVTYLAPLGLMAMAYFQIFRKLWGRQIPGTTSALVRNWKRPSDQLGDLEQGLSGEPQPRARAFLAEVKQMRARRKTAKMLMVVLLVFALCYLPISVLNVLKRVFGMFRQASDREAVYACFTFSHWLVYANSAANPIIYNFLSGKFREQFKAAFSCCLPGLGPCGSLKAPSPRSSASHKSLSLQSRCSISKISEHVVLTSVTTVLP
OX1R antag-2: antagonists of human orexin 1 receptor | O43613 | CHO/OX1R cells, Fluo-8 calcium fluorescence, orexin A | inhibition, % at 5 µM | hit rate 0.43% among 330,000;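 active = inhibition above its plate's threshold, mean inhibition of all tested compounds on the plate plus 3 SD, cut at about 37% in these data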;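 note: 0% = orexin A challenge wells and 100% = SB-334867-A antagonist wells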
M1 PAM parental: counter-screen for M1 PAMs: effect in parental CHO-K1 cells | hit rate 0.02% among 360,000 | activation, % at 3 µM | ATP EC20, Fluo-8 calcium fluorescence; 0% at ATP EC20, 100% at ATP max;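 active = activation above the run cutoff, the mean activation of all test compounds plus 3 SD, cut at about 40% in these data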;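 note: peak over basal fluorescence ratio in a 140 s read after ATP addition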
* = called active by the depositor; / = no result given. Hits are enriched below; roughly 2.9% of the tested compounds scored in any of these assays.

SMILES | CHO parental Ca | CHO-K1 Ca ag | CHO-K1 Ca antag | OX1R antag-1 | OX1R antag-2 | M1 PAM parental
Cc1cc2nc(SCCOC(=O)Nc3ccccc3)nc(C)c2cc1C | -49.7 | -0.1 | -7.2 | 71.6* | -23.0 | 15.0
O=C(Nc1ncccn1)c1cccc(F)c1 | -5.5 | 1.0 | -5.1 | 13.9 | -6.1 | 19.8
CCCn1c(-c2cccs2)nc2nc3ccccc3nc21 | -24.9 | 1.9 | 0.5 | 63.6* | -29.5 | 17.2
O=C(CN1CCOCC1)Nc1nc(-c2ccc3c(c2)CCN3S(=O)(=O)c2ccccc2)cs1 | 23.3 | 5.3 | -3.5 | 53.3 | 14.7 | 7.1
O=S(=O)(c1cccs1)N1CCN(CC(O)COc2cc(Cl)ccc2Cl)CC1 (stereo not drawn) | 69.4* | 9.4 | 23.4 | 74.7* | 74.2* | 3.2
COc1ccc2cc(Br)ccc2c1CC(=O)NC(C)(C)C | 54.1* | -0.6 | -2.1 | 61.1 | -2.8 | 7.5
COc1cc2c(cc1OC)CN(C(=S)Nc1cccc(Cl)c1C)CC2 | -26.7 | 3.7 | -2.9 | 16.2 | -16.6 | -11.3
COc1cccc(/C=C2\SC(=S)N(NS(=O)(=O)c3ccccc3)C2=O)c1OC | -13.4 | 0.7 | -11.1 | 49.8* | -13.6 | 6.8
COc1ccc2nc(CC(C)(C)CC(=O)O)c[n+]([O-])c2c1 | -7.9 | 0.1 | -5.5 | 68.9* | -17.6 | 15.3
O=C(CCN1C(=O)c2cccc3cccc(c23)C1=O)NCc1cccnc1 | -5.4 | 1.3 | -9.8 | 47.1* | -28.3 | 30.1
CCC(C)NC(=O)Cn1nc(Cc2ccncc2)c2ccccc2c1=O (stereo not drawn) | -5.0 | 4.4 | -7.6 | 2.5 | -3.1 | 6.8
CCC(=O)N1CCC1(C)C(=O)Nc1cnc2ccccc2c1 (stereo not drawn) | / | 0.4 | -12.5 | / | / | -2.3
Cc1ccc(CNC(=O)C2CCC(=O)N(CC3CCCCC3)C2)o1 (stereo not drawn) | -12.9 | 0.2 | 14.4 | 6.0 | -22.2 | -19.0
COc1ccc(-c2ccc(C(=O)N3CCOCC3)c3occc23)c(C)c1 | / | 6.1 | -2.2 | / | / | -12.2
OCC1(Cc2ccccc2)CCN(C2CCN(c3ccc(F)c(F)c3)CC2)CC1 | 23.6 | 7.4 | -1.9 | 13.7 | 6.1 | 12.6
C[C@@H]1CN[C@H](CCO)/C1=C\c1ccccc1 | / | 0.0 | -6.0 | / | / | 6.5
O=C(Nc1ccccc1Cl)N1CCCN(c2nc(-c3ccccc3)ns2)CC1 | 0.6 | 12.6 | 22.8 | 74.1* | 15.0 | -18.4
C=C1N(C)c2cc([N+](=O)[O-])c(N)cc2C1(C)C | -7.9 | -0.1 | -16.6 | 56.3* | -22.4 | 23.3
O=C(OCC(=O)N1CCOCC1)c1cc2ccccc2oc1=O | -1.5 | 0.0 | -7.5 | 46.2* | -10.8 | 14.2
O=C(NCC1CCCN1S(=O)(=O)c1cccs1)c1cccc([N+](=O)[O-])c1 (stereo not drawn) | -11.1 | 0.6 | -4.9 | 55.2* | -8.7 | 4.5
CCOc1cc(CNc2ccc3cn[nH]c3c2)ccc1OC | -11.8 | 0.4 | 2.6 | 7.6 | -35.4 | -5.2
CCCCc1ccc(NC(=O)COC(=O)c2ccc3ncsc3c2)cc1 | / | 0.2 | -4.2 | / | / | 15.1
CC(=O)NNC(=O)c1sc(=S)n(C)c1C | -1.9 | 19.2* | 9.3 | 0.3 | -9.0 | 9.8
Cc1ncsc1CCOC(=O)c1cccnc1 | 0.0 | 0.7 | -13.2 | 8.8 | -1.5 | 4.7
CN(Cc1ccccc1)C(=O)c1ccccc1C(=O)OCC(=O)N(Cc1ccccc1)C(C)(C)C | -20.2 | 4.6 | -13.6 | 31.2* | 31.1 | 15.6
SMILES | CHO parental Ca | CHO-K1 Ca ag | CHO-K1 Ca antag | OX1R antag-1 | OX1R antag-2 | M1 PAM parental
O=C(CSc1cccc[n+]1[O-])C12CC3CC(CC(C3)C1)C2 | -6.7 | 0.4 | -8.5 | 16.1 | -11.8 | -10.2
O=C(O)c1cccc(N2C(=O)c3cccc4c(Cl)ccc(c34)C2=O)c1 | -5.2 | 0.4 | 6.3 | 8.5 | -21.7 | -11.3
CC(C)(C)c1ccc(OCCNC(=O)Cc2ccc(F)cc2)cc1 | -22.8 | 4.2 | 26.9* | 24.9 | -17.8 | -11.9
O=C(c1ccc(CSc2nc3ccncc3[nH]2)cc1)N1CCCCCC1 | -12.1 | 4.2 | -14.7 | 12.3 | -23.3 | 17.1
O=C(c1ccc(S(=O)(=O)c2cccc(Cl)c2)c([N+](=O)[O-])c1)N1CCN(c2ccccn2)CC1 | 33.5* | 16.1* | 26.2* | 43.4 | 3.8 | -10.0
CCN(CC)C(=O)c1ncn2c1C(=O)N(C)CC2 | / | 0.4 | 27.3* | / | / | -7.9
